In brackets after ≈: the same amount, converted by molar mass.
Each compound was assayed on HL-60 (assay: Cytotoxic activity against human tumor HL-60 leukemia cells). Conditions: not given.
Assay type: functional, cell-based
Procedure, shortened: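 HL-60 cells grown in RPMI 1640 with 20% FBS. Seeded at (1-2) × 10⁴ cells/mL, preincubated 24 h, then exposed to a range of compound concentrations for 72 h at 37 °C in 5% CO₂. Read by MTT (5 mg/mL solution, 4 h), formazan dissolved in DMSO, absorbance 570 nm/690 nm. IC50 is the concentration giving 50% absorbance reduction vs control. Mean of at least two independent experiments.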

In order of falling IC50:
1. COc1cc([C@@H]2c3cc4c(cc3[C@@H](O[C@@H]3O[C@@H]5CO[C@@H](C)O[C@H]5[C@H](O)[C@H]3O)[C@H]3COC(=O)[C@H]23)OCO4)cc(OC)c1O [ETOPOSIDE]  0.15 µg/mL (≈ 0.255 µM)
2. CN[C@H]1CN(c2ccc3c(=O)c(C(=O)O)cn(-c4nccs4)c3n2)C[C@@H]1OC [VOSAROXIN]  0.0498 µg/mL (≈ 0.124 µM)

The compounds below were run on Hs746T (assay: Cytotoxic activity against human tumor Hs 746.T stomach cells). Conditions: not given.
Assay type: functional, cell-based
Procedure, shortened: (§1)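 Hs746T and PANC-1 cells kept in Dulbecco's modified Eagle's medium with 10% FBS. Seeded at (1-2) × 10⁴ cells/mL, 24 h preincubation, then graded compound concentrations for 72 h at 37 °C in 5% CO₂. MTT (5 mg/mL solution) added for 4 h, formazan taken up in DMSO, read at 570/690 nm. IC50 is 50% absorbance reduction relative to control. At least two independent experiments averaged.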

In order of falling IC50:
1. COc1cc([C@@H]2c3cc4c(cc3[C@@H](O[C@@H]3O[C@@H]5CO[C@@H](C)O[C@H]5[C@H](O)[C@H]3O)[C@H]3COC(=O)[C@H]23)OCO4)cc(OC)c1O [ETOPOSIDE]  3.29 µg/mL (≈ 5.59 µM)
2. CN[C@H]1CN(c2ccc3c(=O)c(C(=O)O)cn(-c4nccs4)c3n2)C[C@@H]1OC [VOSAROXIN]  0.194 µg/mL (≈ 0.483 µM)

What follows are compounds tested on Mus musculus (assay: Ratio of median survival time of treated mice (T) to that of median survival time of controls (C) in mice infected with p388 cells (in vivo) at a dose of 50 mg/kg). Conditions: not given.
Assay type: functional
Procedure, shortened: (§2)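 BDF1 mice implanted ip with 0.1 mL diluted ascites fluid carrying 10⁶ P388 leukemia cells. Dosing ip on days 1 and 5 after implantation. Test compounds were suspended in 0.4% CMC, and reference drugs were dissolved and diluted in distilled water. Seven mice per group. T/C (%) = median survival time of treated group / median survival time of control group × 100.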

Compound `COc1cc([C@@H]2c3cc4c(cc3[C@@H](O[C@@H]3O[C@@H]5CO[C@@H](C)O[C@H]5[C@H](O)[C@H]3O)[C@H]3COC(=O)[C@H]23)OCO4)cc(OC)c1O` [ETOPOSIDE] has a T/C of over 375%.

The compounds below were run on Mus musculus (assay: Ratio of median survival time of treated mice (T) to that of median survival time of controls (C) in mice infected with p388 cells (in vivo) at a dose of 6.25 mg/kg). Conditions: not given.
Assay type: functional
Procedure, shortened: as §2

In order of rising T/C:
1. COc1cc([C@@H]2c3cc4c(cc3[C@@H](O[C@@H]3O[C@@H]5CO[C@@H](C)O[C@H]5[C@H](O)[C@H]3O)[C@H]3COC(=O)[C@H]23)OCO4)cc(OC)c1O [ETOPOSIDE]  200%
2. CISPLATIN  290%
3. COc1cccc2c1C(=O)c1c(O)c3c(c(O)c1C2=O)C[C@@](O)(C(=O)CO)C[C@@H]3O[C@H]1C[C@H](N)[C@H](O)[C@H](C)O1 [DOXORUBICIN]  293%

What follows are compounds tested on Mus musculus (assay: Ratio of median survival time of treated mice (T) to that of median survival time of controls (C) in mice infected with p388 cells (in vivo) at a dose of 0.78 mg/kg). Conditions: not given.
Assay type: functional
Procedure, shortened: as §2

In order of falling T/C:
1. COc1cccc2c1C(=O)c1c(O)c3c(c(O)c1C2=O)C[C@@](O)(C(=O)CO)C[C@@H]3O[C@H]1C[C@H](N)[C@H](O)[C@H](C)O1 [DOXORUBICIN]  173%
2. CISPLATIN  154%
3. COc1cc([C@@H]2c3cc4c(cc3[C@@H](O[C@@H]3O[C@@H]5CO[C@@H](C)O[C@H]5[C@H](O)[C@H]3O)[C@H]3COC(=O)[C@H]23)OCO4)cc(OC)c1O [ETOPOSIDE]  138%

The compounds below were run on Mus musculus (assay: Ratio of median survival time of treated mice (T) to that of median survival time of controls (C) in mice infected with p388 cells (in vivo) at a dose of 1.56 mg/kg). Conditions: not given.
Assay type: functional
Procedure, shortened: as §2

In order of falling T/C:
1. COc1cccc2c1C(=O)c1c(O)c3c(c(O)c1C2=O)C[C@@](O)(C(=O)CO)C[C@@H]3O[C@H]1C[C@H](N)[C@H](O)[C@H](C)O1 [DOXORUBICIN]  228%
2. CISPLATIN  186%
3. COc1cc([C@@H]2c3cc4c(cc3[C@@H](O[C@@H]3O[C@@H]5CO[C@@H](C)O[C@H]5[C@H](O)[C@H]3O)[C@H]3COC(=O)[C@H]23)OCO4)cc(OC)c1O [ETOPOSIDE]  150%

The compounds below were run on Mus musculus (assay: Ratio of median survival time of treated mice (T) to that of median survival time of controls (C) in mice infected with p388 cells (in vivo) at a dose of 12.5 mg/kg). Conditions: not given.
Assay type: functional
Procedure, shortened: as §2

`COc1cc([C@@H]2c3cc4c(cc3[C@@H](O[C@@H]3O[C@@H]5CO[C@@H](C)O[C@H]5[C@H](O)[C@H]3O)[C@H]3COC(=O)[C@H]23)OCO4)cc(OC)c1O` [ETOPOSIDE] was tested, and the T/C was 250%.

What follows are compounds tested on Mus musculus (assay: Ratio of median survival time of treated mice (T) to that of median survival time of controls (C) in mice infected with p388 cells (in vivo) at a dose of 25 mg/kg). Conditions: not given.
Assay type: functional
Procedure, shortened: as §2

Work on `COc1cc([C@@H]2c3cc4c(cc3[C@@H](O[C@@H]3O[C@@H]5CO[C@@H](C)O[C@H]5[C@H](O)[C@H]3O)[C@H]3COC(=O)[C@H]23)OCO4)cc(OC)c1O` [ETOPOSIDE] yielded a T/C of over 375%.

These compounds were tested on Mus musculus (assay: Ratio of median survival time of treated mice (T) to that of median survival time of controls (C) in mice infected with p388 cells (in vivo) at a dose of 3.13 mg/kg). Conditions: not given.
Assay type: functional
Procedure, shortened: as §2

In order of falling T/C:
1. CISPLATIN  239%
2. COc1cccc2c1C(=O)c1c(O)c3c(c(O)c1C2=O)C[C@@](O)(C(=O)CO)C[C@@H]3O[C@H]1C[C@H](N)[C@H](O)[C@H](C)O1 [DOXORUBICIN]  235%
3. COc1cc([C@@H]2c3cc4c(cc3[C@@H](O[C@@H]3O[C@@H]5CO[C@@H](C)O[C@H]5[C@H](O)[C@H]3O)[C@H]3COC(=O)[C@H]23)OCO4)cc(OC)c1O [ETOPOSIDE]  175%

Each compound was assayed on P388 (assay: Cytotoxic activity against murine P388 leukemia cells). Conditions: Mus musculus.
Assay type: functional, cell-based

In order of falling IC50:
1. Cc1cc(-c2ccc3c(=O)c(C(=O)O)cn(-c4nccs4)c3n2)cc(C)n1  7.37 µg/mL (≈ 19.5 µM)
2. Cl.O=C(O)c1cn(-c2nccs2)c2nc(N3CCOCC3)ccc2c1=O  0.12 µg/mL
3. C[C@@H]1CN(c2ccc3c(=O)c(C(=O)O)cn(-c4nccs4)c3n2)C[C@H](C)N1.Cl  0.081 µg/mL
4. Cl.O=C(O)c1cn(-c2nccs2)c2nc(N3CCNCC3)ccc2c1=O  0.057 µg/mL
5. Cl.NC1CCN(c2cc(Cl)c3c(=O)c(C(=O)O)cn(-c4nccs4)c3n2)C1 (centres undefined)  0.049 µg/mL
6. CN[C@H]1CN(c2ccc3c(=O)c(C(=O)O)cn(-c4nccs4)c3n2)C[C@@H]1SC.Cl  0.02 µg/mL
7. C[C@H]1CN(c2ccc3c(=O)c(C(=O)O)cn(-c4nccs4)c3n2)C[C@]1(C)N.Cl  0.02 µg/mL

These compounds were tested on PANC-1 (assay: Cytotoxic activity against human tumor PANC-1 pancreas cells). Conditions: not given.
Assay type: functional, cell-based
Procedure, shortened: as §1

In order of rising IC50:
1. CN[C@H]1CN(c2ccc3c(=O)c(C(=O)O)cn(-c4nccs4)c3n2)C[C@@H]1OC [VOSAROXIN]  0.388 µg/mL (≈ 0.967 µM)
2. COc1cc([C@@H]2c3cc4c(cc3[C@@H](O[C@@H]3O[C@@H]5CO[C@@H](C)O[C@H]5[C@H](O)[C@H]3O)[C@H]3COC(=O)[C@H]23)OCO4)cc(OC)c1O [ETOPOSIDE]  1.6 µg/mL (≈ 2.72 µM)

The compounds below were run on SCaBER (assay: Cytotoxic activity against human tumor SCaBER bladder cells). Conditions: not given.
Assay type: functional, cell-based
Procedure, shortened: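 SCaBER cells maintained in EMEM with 10% FBS and nonessential amino acids. Seeded at (1-2) × 10⁴ cells/mL, 24 h preincubation, then 72 h compound exposure at various concentrations at 37 °C in 5% CO₂. MTT (5 mg/mL) for 4 h, then DMSO, read at 570/690 nm. IC50 is 50% absorbance drop vs control. At least two independent experiments averaged.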

In order of rising IC50:
1. CN[C@H]1CN(c2ccc3c(=O)c(C(=O)O)cn(-c4nccs4)c3n2)C[C@@H]1OC [VOSAROXIN]  0.121 µg/mL (≈ 0.301 µM)
2. COc1cc([C@@H]2c3cc4c(cc3[C@@H](O[C@@H]3O[C@@H]5CO[C@@H](C)O[C@H]5[C@H](O)[C@H]3O)[C@H]3COC(=O)[C@H]23)OCO4)cc(OC)c1O [ETOPOSIDE]  0.276 µg/mL (≈ 0.469 µM)

These compounds were tested on SBC-3 (assay: Cytotoxic activity against human tumor SBC-3 lung cells). Conditions: not given.
Assay type: functional, cell-based
Procedure, shortened: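 SBC-3 cells cultured in RPMI 1640 plus 10% FBS. Plated at (1-2) × 10⁴ cells/mL, preincubated 24 h, then compound at various concentrations for 72 h at 37 °C in 5% CO₂. MTT solution (5 mg/mL) for 4 h, DMSO solubilization, absorbance 570 nm with 690 nm reference. IC50 is the dose halving absorbance vs control. Mean of at least two independent runs.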

In order of rising IC50:
1. CN[C@H]1CN(c2ccc3c(=O)c(C(=O)O)cn(-c4nccs4)c3n2)C[C@@H]1OC [VOSAROXIN]  0.0319 µg/mL (≈ 0.0795 µM)
2. COc1cc([C@@H]2c3cc4c(cc3[C@@H](O[C@@H]3O[C@@H]5CO[C@@H](C)O[C@H]5[C@H](O)[C@H]3O)[C@H]3COC(=O)[C@H]23)OCO4)cc(OC)c1O [ETOPOSIDE]  0.0676 µg/mL (≈ 0.115 µM)

What follows are compounds tested on SK-OV-3 (assay: Cytotoxic activity against human tumor SK-OV-3 ovary cells). Conditions: SK-OV-3, Female gonad.
Assay type: functional, cell-based
Procedure, shortened: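 SKOV3 cells grown in RPMI 1640 with 10% heat-inactivated FBS. Cells at (1-2) × 10⁴ cells/mL, preincubated 24 h, treated with graded concentrations for 72 h at 37 °C in 5% CO₂. MTT readout (5 mg/mL, 4 h), formazan in DMSO, absorbance 570 nm/690 nm. IC50 is the concentration for 50% absorbance reduction vs control. Mean of at least two independent experiments.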

In order of falling IC50:
1. COc1cc([C@@H]2c3cc4c(cc3[C@@H](O[C@@H]3O[C@@H]5CO[C@@H](C)O[C@H]5[C@H](O)[C@H]3O)[C@H]3COC(=O)[C@H]23)OCO4)cc(OC)c1O [ETOPOSIDE]  1.06 µg/mL (≈ 1.8 µM)
2. CN[C@H]1CN(c2ccc3c(=O)c(C(=O)O)cn(-c4nccs4)c3n2)C[C@@H]1OC [VOSAROXIN]  0.266 µg/mL (≈ 0.663 µM)

Reference: ChEMBL document CHEMBL1149148, “Synthesis and structure-activity relationships of novel 7-substituted 1,4-dihydro-4-oxo-1-(2-thiazolyl)-1,8-naphthyridine-3-carboxylic acids as antitumor agents. Part 2” (J Med Chem, 2004)
